In ChEMBL document CHEMBL4368897, “Using 2-aminobenzimidazole derivatives to inhibit Mycobacterium smegmatis biofilm formation” (Medchemcomm, 2019):
≈ marks a conversion by molar mass, not a printed value.

Assays:
[1] = test system: Mycolicibacterium smegmatis; experiment: Antimicrobial activity against Mycobacterium smegmatis str. MC2 155 ATCC 700084 assessed as inhibition of planktonic bacteria growth incubated for 48 hrs by broth microdilution method; type: organism-based
Method in brief: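 48 h preculture in 7H9 (ADC, 0.5% Tween 80) used to inoculate fresh 7H9 at 5 × 10^5 CFU mL-1 (OD600 0.006). Compounds added from 100 mM DMSO-d6 stocks and twofold serially diluted. Incubated stationary at 37 °C for 48 h, then 6 h more with alamarBlue. MIC = lowest concentration without visible growth. Duplicate, at least two separate runs.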

[2] = test system: Mycolicibacterium smegmatis; experiment: Antibiofilm activity against Mycobacterium smegmatis str. MC2 155 ATCC 700084 assessed as inhibition of biofilm formation incubated for 48 hrs by crystal violet reporter assay; type: functional, organism-based; conditions: for IC50: Mycolicibacterium smegmatis, MC2 155 ATCC 700084, 48 h
Method in brief: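 48 h culture subcultured to 0.01 in M9 minimal salts medium containing compound. Incubated in PVC plates, stationary, 37 °C, 48 hr. Wells washed with water, stained 30 min with 0.1% crystal violet, and eluted with 95% ethanol for 10 min. OD540 read; % inhibition taken versus untreated wells. Duplicate wells, at least two separate runs.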

[3] = test system: Mycolicibacterium smegmatis; experiment: Potentiation of ampicillin-induced antimicrobial activity against Mycobacterium smegmatis str. MC2 155 ATCC 700084 assessed as fold reduction in ampicillin MIC at 20 uM incubated for 48 hrs by broth microdilution method; type: functional
[4] = test system: Mycolicibacterium smegmatis; experiment: Potentiation of cefotaxime-induced antimicrobial activity against Mycobacterium smegmatis str. MC2 155 ATCC 700084 assessed as fold reduction in cefotaxime MIC at 20 uM incubated for 48 hrs by broth microdilution method; type: functional

Structure (SMILES) | MIC [1] [µM] | IC50 [2] [µM] | fold change (FC) [3] | fold change (FC) [4] | MBIC50 [2] [µM]
CCCCCc1ccc(C(=O)Nc2ccc3[nH]c(N)nc3c2)cc1 | 150 (≈ 48.4 µg/mL) | 13.6 |  |  | 
CCCCCc1ccc(C(=O)Nc2ccc3c(c2)nc(N)n3CCCCc2ccccc2)cc1 | 100 (≈ 45.5 µg/mL) | 4.3 |  |  | 
CCCCCc1ccc(C(=O)Nc2ccc3c(c2)nc(N)n3CCc2cccc(OC)c2)cc1 | 200 (≈ 91.3 µg/mL) | 12.5 |  |  | 
CCCCCc1ccc(C(=O)Nc2ccc3c(c2)nc(N)n3Cc2ccccc2)cc1 | 100 (≈ 41.3 µg/mL) | 12.2 |  |  | 
CCCCCCn1c(N)nc2cc(NC(=O)c3ccc(CCCCC)cc3)ccc21 | > 200 | 25.6 |  |  | 
CCCCCc1ccc(C(=O)Nc2ccc3c(c2)nc(N)n3CCc2ccccc2)cc1 | 100 (≈ 42.7 µg/mL) | 5.4 |  |  | 
CCCCCc1ccc(C(=O)Nc2ccc3c(c2)nc(N)n3CCc2ccc(OC)cc2)cc1 | 120 (≈ 54.8 µg/mL) | 8.8 |  |  | 
CCCCCc1ccc(C(=O)Nc2ccc3c(c2)nc(N)n3CCCC)cc1 | > 200 | 22.4 |  |  | 
CCCCCc1ccc(C(=O)Nc2ccc3c(c2)nc(N)n3Cc2ccc(OC)cc2)cc1 | > 200 | 12.5 |  |  | 
CCCCCc1ccc(C(=O)Nc2ccc3c(c2)nc(N)n3CCCc2ccccc2)cc1 | 60 (≈ 26.4 µg/mL) | 3.5 | 16 | 128 | 8
CCCCCc1ccc(C(=O)Nc2ccc3c(c2)nc(N)n3CCc2ccccc2OC)cc1 | 120 (≈ 54.8 µg/mL) | 11.3 |  |  | 
Nc1nc2cc(NC(=O)Nc3ccc(Cl)c(Cl)c3)ccc2n1CCCc1ccccc1 | 100 (≈ 45.4 µg/mL) | 2.6 | 2 | 2 | 
Nc1nc2cc(C(=O)Nc3ccc(Cl)c(Cl)c3)ccc2n1CCCc1ccccc1 | 200 (≈ 87.9 µg/mL) | 8.6 |  |  | 
Nc1nc2cc(NC(=O)c3cc(Cl)cc(Cl)c3)ccc2n1CCCc1ccccc1 | 200 (≈ 87.9 µg/mL) | 9.4 |  |  | 
Nc1nc2cc(NC(=O)c3ccc(Cl)c(Cl)c3)ccc2n1CCCc1ccccc1 | 200 (≈ 87.9 µg/mL) | 8.8 |  |  | 
CCCCCCCCCn1c(N)nc2cc(NC(=O)c3ccc(CCCCC)cc3)ccc21 | 200 (≈ 89.7 µg/mL) | 23.2 |  |  | 
CCCCCc1ccc(C(=O)Nc2ccc3c(c2)nc(N)n3CCCc2ccccc2Br)cc1 | 120 (≈ 62.3 µg/mL) | 10.5 |  |  | 
CCCCCc1ccc(C(=O)Nc2ccc3c(c2)nc(N)n3CCCc2ccc(OC)cc2)cc1 | 100 (≈ 47.1 µg/mL) | 4.3 | 4 | 16 | 
CCCCCc1ccc(C(=O)Nc2ccc3c(c2)nc(N)n3CCCc2ccc(Cl)cc2)cc1 | 120 (≈ 57 µg/mL) | 6.4 | 4 | 8 | 
CCCCCc1ccc(C(=O)Nc2ccc3c(c2)nc(N)n3CCCc2cccc(Br)c2)cc1 | 100 (≈ 51.9 µg/mL) | 9.2 |  |  | 
CCCCCc1ccc(C(=O)Nc2ccc3c(c2)nc(N)n3CCCc2ccc(Br)cc2)cc1 | 100 (≈ 51.9 µg/mL) | 6.2 | 4 | 16 | 
CCCCCc1ccc(C(=O)Nc2ccc3c(c2)nc(N)n3CCCc2ccc(F)cc2)cc1 | 120 (≈ 55 µg/mL) | 3.6 | 4 | 64 | 
